The target in assay [1] is T1, RePC (Rhizobium etli pyruvate carboxylase) (Rhizobium etli, UniProt Q2K340).
T1 sequence (Q2K340 1-1154): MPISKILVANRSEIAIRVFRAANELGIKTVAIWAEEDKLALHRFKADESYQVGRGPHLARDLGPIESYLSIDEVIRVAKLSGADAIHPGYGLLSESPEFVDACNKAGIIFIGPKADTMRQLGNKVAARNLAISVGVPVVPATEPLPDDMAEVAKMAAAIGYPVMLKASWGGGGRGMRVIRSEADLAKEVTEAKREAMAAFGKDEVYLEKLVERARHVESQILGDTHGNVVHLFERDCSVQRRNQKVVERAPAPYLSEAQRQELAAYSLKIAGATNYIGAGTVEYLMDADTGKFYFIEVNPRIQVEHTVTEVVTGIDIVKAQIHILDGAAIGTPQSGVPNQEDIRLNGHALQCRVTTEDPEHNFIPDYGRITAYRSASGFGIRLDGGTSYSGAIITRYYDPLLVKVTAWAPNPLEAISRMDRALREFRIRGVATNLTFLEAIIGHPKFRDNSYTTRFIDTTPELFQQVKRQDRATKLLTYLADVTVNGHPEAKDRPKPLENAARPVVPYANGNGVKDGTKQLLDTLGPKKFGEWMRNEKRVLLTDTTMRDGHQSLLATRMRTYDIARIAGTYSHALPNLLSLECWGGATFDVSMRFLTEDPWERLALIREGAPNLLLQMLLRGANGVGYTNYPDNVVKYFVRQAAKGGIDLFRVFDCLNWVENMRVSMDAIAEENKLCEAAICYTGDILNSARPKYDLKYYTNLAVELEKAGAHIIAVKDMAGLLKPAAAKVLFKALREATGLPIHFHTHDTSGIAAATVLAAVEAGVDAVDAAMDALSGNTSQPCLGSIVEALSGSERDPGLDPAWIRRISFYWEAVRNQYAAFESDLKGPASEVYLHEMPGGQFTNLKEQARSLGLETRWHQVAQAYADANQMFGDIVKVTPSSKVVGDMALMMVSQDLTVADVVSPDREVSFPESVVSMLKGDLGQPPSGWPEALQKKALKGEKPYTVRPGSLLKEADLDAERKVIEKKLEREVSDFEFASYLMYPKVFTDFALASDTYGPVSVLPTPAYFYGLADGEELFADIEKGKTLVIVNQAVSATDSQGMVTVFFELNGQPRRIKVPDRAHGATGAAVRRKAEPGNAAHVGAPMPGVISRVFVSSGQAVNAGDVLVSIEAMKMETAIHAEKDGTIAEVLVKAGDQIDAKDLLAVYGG
The assay is described as follows: malate dehydrogenase-coupled pyruvate carboxylation assay, global fit. Type of assay: biochemical.

The target in assay [2] is T1, RePC (Rhizobium etli pyruvate carboxylase). The assay can be described thus: malate dehydrogenase-coupled pyruvate carboxylation assay. It counts as biochemical. In short, it runs like this:
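N-terminally His-tagged R. etli enzyme, expressed in E. coli BL21(DE3). NADH oxidation followed, with oxaloacetate converted to malate by 5 units of malate dehydrogenase. Run at 30 °C in 0.1 M Tris-HCl pH 7.8 with 20 mM NaHCO3, 6 mM MgCl2, 1 mM MgATP, 0.2 mM NADH and 10 mM pyruvate. Activator varied 0–150 μM at 0–8 mM L-aspartate. kapp = initial velocity/enzymic biotin. Hill-equation nonlinear least-squares fit gives the activation constant.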

In the case of `N[C@@H](CC(=O)O)C(=O)O` [L-aspartate], the Ki (commonly a measure of affinity in units of concentration, obtained from inhibition or displacement) in assay [1] worked out at 1260 ± 80 µM.

In the case of `CC(=O)SCCNC(=O)CCNC(=O)[C@H](O)C(C)(C)COP(=O)(O)OP(=O)(O)OC[C@H]1O[C@@H](n2cnc3c(N)ncnc32)[C@H](O)[C@@H]1OP(=O)(O)O` [acetyl-CoA], the midpoint of the response in assay [2], the EC50, lay at 7.3 ± 0.9 µM.

The values above are taken from article PMC4238798 (Biochemistry, 2014).
